Data: ChEMBL document CHEMBL1122162, “Carbocyclic analogue of 3-deazaadenosine: a novel antiviral agent using S-adenosylhomocysteine hydrolase as a pharmacological target” (1982)
Converted amounts (≈) assume the structure as drawn. The source made the active and inactive calls. The rule behind the calls is not given here.

How the values were obtained:
[1] = species on record: Mus musculus; experiment: In vitro antiviral activity against herpes simplex virus type 1 (strain E-377) grown in mouse fibroblasts cells, clone L-929, expressed as virus ration (VR); type: functional, Fibroblast
[2] = species on record: Mus musculus; experiment: Effect in mouse infected with herpes simplex virus type-1; observed effects diminished with time; type: functional, organism-based
[3] = species on record: Mus musculus; experiment: Effect in mouse infected with vaccinia virus; observed effects seen; type: functional, organism-based
[4] = species on record: Mus musculus; experiment: Minimum Inhibitory concentration of the drug required for 50% inhibition of herpes simplex virus type 1 (strain E-377) -induced cytopathogenic effects in infected cell cultures.; type: functional
[5] = species on record: Mus musculus; experiment: Minimum Inhibitory concentration of the drug required for 50% inhibition of vaccinia virus (strain Lederle chorioallantoic) -induced cytopathogenic effects in infected cell cultures.; type: functional
[6] = species on record: Mus musculus; experiment: In vitro antiviral activity against vaccinia virus (strain Lederle chorioallantoic) grown in mouse fibroblasts cells, clone L-929, expressed as VR; type: functional, Fibroblast
[7] = species on record: Rattus norvegicus; experiment: Percent inhibition of oncogenic transformation of HL-23 virus infected rat kidney cells (NRK 153C17) at 0 uM; type: functional
Procedure, shortened: (§1)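 NRK 153 C1 7 rat kidney cells infected with HL-23 virus in the presence of compound at 0–4 μM. Foci were stained with Giemsa and counted per dish on day 5. % inhibition was derived from focus counts relative to the untreated dish.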

[8] = species on record: Rattus norvegicus; experiment: Percent inhibition of oncogenic transformation of HL-23 virus infected rat kidney cells (NRK 153C17) at 0.25 uM; type: functional; procedure, shortened: as §1
[9] = species on record: Rattus norvegicus; experiment: Percent inhibition of oncogenic transformation of HL-23 virus infected rat kidney cells (NRK 153C17) at 1 uM; type: functional; procedure, shortened: as §1
[10] = species on record: Rattus norvegicus; experiment: Percent inhibition of oncogenic transformation of HL-23 virus infected rat kidney cells (NRK 153C17) at 2 uM; type: functional; procedure, shortened: as §1
[11] = species on record: Rattus norvegicus; experiment: Percent inhibition of oncogenic transformation of HL-23 virus infected rat kidney cells (NRK 153C17) at 4 uM; type: functional; procedure, shortened: as §1
[12] = species on record: Rattus norvegicus; experiment: Inhibition of oncogenic transformation expressed as %control cell number on day 3 in HL-23 virus infected rat kidney cells (NRK 153C17) at 0.25 uM; type: functional
Procedure, shortened: (§2)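 Normal rat kidney cells (NRK 153 C1 7) infected with HL-23 virus, a C-type virus isolated from human acute myelogenous leukemia cells, and exposed to compound at 0–4 μM. Cell number determined on day 3 and expressed as % of control.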

[13] = species on record: Rattus norvegicus; experiment: Inhibition of oncogenic transformation expressed as %control cell number on day 3 in HL-23 virus infected rat kidney cells (NRK 153C17) at 0.5 uM; type: functional; procedure, shortened: as §2
[14] = species on record: Rattus norvegicus; experiment: Inhibition of oncogenic transformation expressed as %control cell number on day 3 in HL-23 virus infected rat kidney cells (NRK 153C17) at 1 uM; type: functional; procedure, shortened: as §2
[15] = species on record: Rattus norvegicus; experiment: Inhibition of oncogenic transformation expressed as %control cell number on day 3 in HL-23 virus infected rat kidney cells (NRK 153C17) at 2 uM; type: functional; procedure, shortened: as §2
[16] = species on record: Rattus norvegicus; experiment: Inhibition of oncogenic transformation expressed as %control cell number on day 3 in HL-23 virus infected rat kidney cells (NRK 153C17) at 4 uM; type: functional; procedure, shortened: as §2
[17] = species on record: Rattus norvegicus; experiment: Inhibition of oncogenic transformation was assayed by infecting normal rat kidney cells (NRK 153C17) with HL-23 virus and counting the %control cell number on day 3 at a concentration of 0 uM; type: functional; procedure, shortened: as §2
[18] = species on record: Rattus norvegicus; experiment: Inhibition of oncogenic transformation expressed as number of foci on day 5 in HL-23 virus infected rat kidney cells (NRK 153C17) at 0 uM; type: functional; procedure, shortened: as §1
[19] = species on record: Rattus norvegicus; experiment: Inhibition of oncogenic transformation expressed as number of foci on day 5 in HL-23 virus infected rat kidney cells (NRK 153C17) at 0.25 uM; type: functional; procedure, shortened: as §1
[20] = species on record: Rattus norvegicus; experiment: Inhibition of oncogenic transformation expressed as number of foci on day 5 in HL-23 virus infected rat kidney cells (NRK 153C17) at 0.5 uM; type: functional; procedure, shortened: as §1
[21] = species on record: Rattus norvegicus; experiment: Inhibition of oncogenic transformation expressed as number of foci on day 5 in HL-23 virus infected rat kidney cells (NRK 153C17) at 1 uM; type: functional; procedure, shortened: as §1
[22] = species on record: Rattus norvegicus; experiment: Inhibition of oncogenic transformation expressed as number of foci on day 5 in HL-23 virus infected rat kidney cells (NRK 153C17) at 2 uM; type: functional; procedure, shortened: as §1
[23] = species on record: Rattus norvegicus; experiment: Inhibition of oncogenic transformation expressed as number of foci on day 5 in HL-23 virus infected rat kidney cells (NRK 153C17) at 4 uM; type: functional; procedure, shortened: as §1
[24] = species on record: Mus musculus; experiment: In vitro antiviral activity against herpes simplex virus type 1 (strain E-377) grown in mouse fibroblasts cells, clone L-929, expressed as virus rating (VR); type: functional, Fibroblast
[25] = species on record: Rattus norvegicus; experiment: Percent inhibition of oncogenic transformation of HL-23 virus infected rat kidney cells (NRK 153C17) at 0.5 uM; type: functional; procedure, shortened: as §1
[26] = species on record: Mus musculus; experiment: Effect in mouse infected with herpes simplex virus type-1; observed effects seen; type: functional, organism-based
[27] = species on record: Mus musculus; experiment: Minimum Inhibitory concentration of the drug required for 50% inhibition vaccinia virus (strain Lederle chorioallantoic)-induced cytopathogenic effects in infected cell cultures.; type: functional

Nc1nccc2c1ncn2[C@@H]1O[C@H](CO)[C@@H](O)[C@H]1O
Virus rating [1]: 0.5

Nc1nccc2c1ncn2[C@@H]1C[C@H](CO)[C@@H](O)[C@H]1O [3-DEAZAARISTEROMYCIN A]
Activity [2]: + to +/-
Activity [3]: observed effects seen
MIC [4]: 238 µg/mL (≈ 901 µM)
MIC [5]: 1.9 µg/mL (≈ 7.19 µM)
Virus rating [6]: 2.8
Inhibition [7]: 0%
inhibition at 0.25 µM [8]: 44%
inhibition at 1 µM [9]: 76%
inhibition at 2 µM [10]: 92%
inhibition at 4 µM [11]: 99%
Control cell number [12]: 100%
Control cell number [13]: 96%
Control cell number [14]: 81%
Control cell number [15]: 71%
Control cell number [16]: 53%
Control cell number [17]: 100%
No. of foci per dish [18]: 115
No. of foci per dish [19]: 64
No. of foci per dish [20]: 65
No. of foci per dish [21]: 28
No. of foci per dish [22]: 9
No. of foci per dish [23]: 1
Virus rating [24]: 1.1
inhibition at 0.5 µM [25]: 44%

Nc1ncnc2c1ncn2[C@@H]1O[C@H](CO)[C@@H](O)[C@@H]1O [VIDARABINE]
Activity [26]: Active
Activity [3]: Active
MIC [4]: 2.1 µg/mL (≈ 7.86 µM)
MIC [27]: 19.2 µg/mL (≈ 71.8 µM)
Virus rating [6]: 1.2
Virus rating [24]: 3.2
